Laboratory results reported in ChEMBL document CHEMBL4184133, “Chemical Constituents and Anti-inflammatory Principles from the Fruits of Forsythia suspensa” (J Nat Prod, 2017).
Converted amounts (≈) assume the structure as drawn.

Assays:
Neutrophil [1] = assay: Anti-inflammatory activity in human neutrophils assessed as inhibition of fMLP/CB-induced elastase release pre-incubated for 5 mins before fMLP/CB stimulation using MeO-Suc-Ala-Ala-Pro-Val-pnitroanilide as substrate; type: functional, cell-based
Outline: (§1)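 Neutrophils were isolated by dextran sedimentation, Ficoll Hypaque centrifugation and hypotonic lysis of erythrocytes, then held in Ca2+-free HBSS pH 7.4 at 4 °C. Cells at 6 × 10^5/mL with 100 μM substrate were equilibrated 2 min at 37 °C and given compound or 0.1% DMSO vehicle for 5 min. They were activated with 100 nM fMLP plus 0.5 μg/mL cytochalasin B, and A405 was monitored continuously. Release is expressed as percent of the drug-free activated control. Mean ± SD.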

Neutrophil [2] = assay: Anti-inflammatory activity in human neutrophils assessed as inhibition of fMLP/CB-induced superoxide anion generation by measuring superoxide dismutase SOD-inhibitable ferricytochrome c reduction at 10 ug/ml incubated for 5 mins before fMLP/CB stimulation for 3 mins by spectrophotometry; type: functional
Outline: (§2)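 Same neutrophil preparation. Cells at 6 × 10^5/mL with 0.5 mg/mL ferricytochrome c and 1 mM Ca2+ were equilibrated 2 min at 37 °C and given compound or 0.1% DMSO for 5 min. Cytochalasin B (1 μg/mL) was added, then 100 nM fMLP. A550 was monitored continuously with stirring. Superoxide was calculated from the difference with versus without SOD (100 U/mL) using ε = 21.1/mM/10 mm. IC50 values are mean ± SD, n = 3.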

Neutrophil [3] = assay: Anti-inflammatory activity in human neutrophils assessed as inhibition of fMLP/CB-induced superoxide anion generation by measuring superoxide dismutase SOD-inhibitable ferricytochrome c reduction incubated for 5 mins before fMLP/CB stimulation for 3 mins by spectrophotometry; type: functional, cell-based; outline: as §2
Neutrophil [4] = assay: Anti-inflammatory activity in human neutrophils assessed as inhibition of fMLP/CB-induced elastase release at 10 ug/ml pre-incubated for 5 mins before fMLP/CB stimulation using MeO-Suc-Ala-Ala-Pro-Val-pnitroanilide as substrate; type: functional; outline: as §1

| Structure (SMILES) | IC50 (Neutrophil [1]) [µg/mL] | inhibition at 10 µg/mL (Neutrophil [2]) [%] | IC50 (Neutrophil [3]) [µg/mL] | inhibition (Neutrophil [3]) | inhibition (Neutrophil [1]) | inhibition at 10 µg/mL (Neutrophil [4]) [%] |
| --- | --- | --- | --- | --- | --- | --- |
| C=C1CCC2[C@@](C)(CO)CCC[C@]2(C)[C@H]1CC/C(C)=C/C(=O)O (stereo partly drawn) | > 10 | > 50 | 7.4 (≈ 23.1 µM) | Dose-dependent effect |  |  |
| CC(=O)O[C@H]1CC[C@]2(C)[C@H]3CC=C4[C@@H]5CC(C)(C)CC[C@]5(C(=O)O)CC[C@@]4(C)[C@]3(C)CC[C@H]2C1(C)C [ACETYL OLEANOLIC ACID] | > 10 |  | > 10 |  |  |  |
| COc1ccc([C@H]2OC[C@@H]3C(=O)OC[C@@H]32)cc1OC | > 10 | > 50 | 5.6 (≈ 21.2 µM) | Dose-dependent effect |  |  |
| C/C(=C\C(=O)O)CC[C@@]1(C)[C@H](C)CC[C@]2(C)C(C(=O)O)=CCC[C@H]12 | > 10 |  | > 10 |  |  |  |
| O=C(Cc1ccc(O)cc1)OC[C@H]1CC[C@@H]2C(C(=O)O)=CO[C@@H](O[C@@H]3O[C@H](CO)[C@@H](O)[C@H](O)[C@H]3O)[C@H]12 | > 10 |  | > 10 |  |  |  |
| COC1CC[C@@](C)([C@H]2CC[C@]3(C)[C@@H]2CC[C@@H]2[C@@]4(C)CCC(OC(C)=O)C(C)(C)[C@@H]4CC[C@]23C)O1 (stereo partly drawn) | > 10 |  | > 10 |  |  |  |
| COc1cc(C[C@H]2COC(=O)[C@@H]2Cc2ccc(O)c(OC)c2)ccc1O [MATAIRESINOL] | 7.3 (≈ 20.4 µM) | > 50 | 4.3 (≈ 12 µM) | Dose-dependent effect | Dose-dependent effect | > 50 |
| C[C@@H]1O[C@@H](OC[C@H]2O[C@@H](OCCc3ccc(O)c(O)c3)[C@H](O)[C@@H](O)[C@@H]2OC(=O)/C=C/c2ccc(O)c(O)c2)[C@H](O)[C@H](O)[C@H]1O [FORSYTHIASIDE] | > 10 | > 50 | 1.4 (≈ 2.24 µM) | Dose-dependent effect |  |  |
| C=C1CC[C@H]2[C@](C)(CO)CCC[C@]2(C)[C@H]1CC/C(C)=C/C(=O)O | > 10 |  | > 10 |  |  |  |
| C=C1CC[C@H]2C(C)(C)C(=O)CC[C@]2(C)[C@H]1CC/C(C)=C/C(=O)O | > 10 |  | > 10 |  |  |  |
| COC(C)(C)/C=C/C[C@](C)(O)[C@H]1CC[C@]2(C)C1CC[C@@H]1[C@@]3(C)CC[C@H](OC(C)=O)C(C)(C)[C@@H]3CC[C@]12C (stereo partly drawn) | > 10 |  | > 10 |  |  |  |
| C=C(C)[C@@H]1CC[C@]2(C(=O)O)CC[C@]3(C)C(CCC4[C@@]5(C)C[C@@H](O)[C@H](O)C(C)(C)C5CC[C@]43C)C12 (stereo partly drawn) | 1.9 (≈ 4.02 µM) | > 50 | 0.8 (≈ 1.69 µM) | Dose-dependent effect | Dose-dependent effect | > 50 |
| O=C1C=CC2(O)CC(=O)OC2C1 (stereo not drawn) | > 10 |  | > 10 |  |  |  |
| COc1cc([C@H]2OC[C@H]3[C@@H]2CO[C@H]3c2ccc(OC)c(OC)c2)ccc1O [PHILLYGENIN] | > 10 | > 50 | 6.4 (≈ 17.2 µM) | Dose-dependent effect |  |  |
| CC1=C(CC/C(C)=C/C(=O)O)[C@@]2(C)CCC[C@@](C)(CO)[C@@H]2CC1=O | > 10 |  | > 10 |  |  |  |
| CC(=O)O[C@H]1CC[C@]2(C)[C@H]3CCC4[C@@H]([C@@](C)(O)CCC=C(C)C)CC[C@@]4(C)[C@]3(C)CC[C@H]2C1(C)C (stereo partly drawn) | > 10 |  | > 10 |  |  |  |
| C=C1CC[C@H]2[C@@](C)(COC=O)CCC[C@]2(C)[C@H]1CC/C(C)=C\C(=O)O | > 10 |  | > 10 |  |  |  |
| C=C1CC[C@@H]2[C@](C)(CCC[C@@]2(C)C(=O)O)[C@H]1CC/C(C)=C\C(=O)O | > 10 |  | > 10 |  |  |  |
| CC(=O)OC1CC[C@]2(C)[C@H]3CC[C@@H]4[C@@H]([C@]5(C)CCC(=O)O5)CC[C@@]4(C)[C@]3(C)CC[C@H]2C1(C)C (stereo partly drawn) | > 10 |  | > 10 |  |  |  |
| CNC(=O)c1cc(Oc2ccc(NC(=O)Nc3ccc(Cl)c(C(F)(F)F)c3)cc2)ccn1 [SORAFENIB] | 0.9 (≈ 1.94 µM) |  | 1.5 (≈ 3.23 µM) |  |  |  |
| C=C1CC[C@H]2[C@@](C)(CO)CCC[C@]2(C)[C@H]1CC/C(C)=C\C(=O)O | > 10 | > 50 | 2.5 (≈ 7.8 µM) |  |  |  |
| COc1cc([C@H]2OC[C@H]3[C@@H]2CO[C@H]3c2ccc(O)c(OC)c2)ccc1O [PINORESINOL] | > 10 | > 50 | 3.4 (≈ 9.49 µM) | Dose-dependent effect |  |  |
| C[C@H]1[C@H](C)CC[C@]2(C(=O)O)CC[C@]3(C)C(=CC[C@@H]4[C@@]5(C)CC[C@H](O)C(C)(C)[C@@H]5CC[C@]43C)[C@H]12 [URSOLIC ACID] | 0.8 (≈ 1.75 µM) | > 50 | 0.6 (≈ 1.31 µM) | Dose-dependent effect | Dose-dependent effect | > 50 |
| C/C(=C\C(=O)O)CC[C@H]1C(CO)=CC[C@H]2[C@@](C)(CO)CCC[C@]12C | > 10 | > 50 | 8.3 (≈ 24.7 µM) |  |  |  |
| COc1cc([C@H]2OC[C@H]3[C@@H]2CO[C@@H]3c2ccc(O)c(OC)c2)ccc1O | > 10 | > 50 | 1.3 (≈ 3.63 µM) | Dose-dependent effect |  |  |
| CC(=O)O[C@H]1CC[C@]2(C)[C@H]3CCC4[C@@H]([C@]5(C)CC[C@@H](O)C(C)(C)O5)CC[C@@]4(C)[C@]3(C)CC[C@H]2C1(C)C (stereo partly drawn) | > 10 |  | > 10 |  |  |  |
